Source: ChEMBL document CHEMBL3352174, “Identification of a New RXRα Antagonist Targeting the Coregulator-Binding Site” (ACS Med Chem Lett, 2014)
Positions count from the first letter of the chain named. Calls of active or inactive are those of the source. No cut-off for these calls is given here.

Key:
[1] = tested on: A549; test: Induction of apoptosis in TNFalpha-stimulated human A549 cells assessed as PARP cleavage at 5 and 10 uM pre-treated for 24 hrs before TNFalpha addition by immunoblotting method; type: functional, cell-based
How it was run: (§1)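 A549 or HepG2 cells were treated with compound for 24 h, with or without subsequent TNFα (20 ng/mL) for 30 min. Lysates were immunoblotted for PARP cleavage as the apoptosis marker. One of three to five similar experiments shown.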

[2] = molecular target: T1, Retinoic acid receptor RXR-beta (Homo sapiens) (UniProt P28702); test: Antagonist activity against RXRbeta ligand binding domain (unknown origin) expressed in human HEK293T cells assessed as inhibition of 9-cis-RA-induced receptor transactivation at 2 and 10 uM after 18 hrs by luciferase reporter gene based mammalian one-hybrid assay; type: cell-based; conditions: HEK-293T
T1 sequence (whole entry): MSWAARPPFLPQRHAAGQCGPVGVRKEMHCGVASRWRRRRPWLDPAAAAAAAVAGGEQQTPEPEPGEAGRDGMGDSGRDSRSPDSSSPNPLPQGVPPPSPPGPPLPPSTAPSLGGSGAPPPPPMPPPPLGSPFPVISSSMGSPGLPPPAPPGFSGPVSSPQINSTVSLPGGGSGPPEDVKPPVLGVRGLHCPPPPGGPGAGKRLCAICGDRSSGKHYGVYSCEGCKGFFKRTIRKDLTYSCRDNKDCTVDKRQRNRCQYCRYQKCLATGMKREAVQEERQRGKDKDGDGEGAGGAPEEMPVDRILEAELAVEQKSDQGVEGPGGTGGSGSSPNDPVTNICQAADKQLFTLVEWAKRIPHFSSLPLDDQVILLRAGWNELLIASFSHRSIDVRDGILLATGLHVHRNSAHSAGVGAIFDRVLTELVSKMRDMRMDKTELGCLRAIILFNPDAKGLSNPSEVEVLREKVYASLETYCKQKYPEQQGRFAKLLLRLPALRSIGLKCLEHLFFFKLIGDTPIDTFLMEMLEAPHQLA

[3] = molecular target: T2, Peroxisome proliferator-activated receptor gamma (Homo sapiens) (UniProt P37231); test: Antagonist activity against PPARgamma ligand binding domain (unknown origin) expressed in human MCF7 cells assessed as inhibition of ROS-induced receptor transactivation at 10 uM after 18 hrs by luciferase reporter gene based mammalian one-hybrid assay; type: cell-based
T2 sequence (whole entry): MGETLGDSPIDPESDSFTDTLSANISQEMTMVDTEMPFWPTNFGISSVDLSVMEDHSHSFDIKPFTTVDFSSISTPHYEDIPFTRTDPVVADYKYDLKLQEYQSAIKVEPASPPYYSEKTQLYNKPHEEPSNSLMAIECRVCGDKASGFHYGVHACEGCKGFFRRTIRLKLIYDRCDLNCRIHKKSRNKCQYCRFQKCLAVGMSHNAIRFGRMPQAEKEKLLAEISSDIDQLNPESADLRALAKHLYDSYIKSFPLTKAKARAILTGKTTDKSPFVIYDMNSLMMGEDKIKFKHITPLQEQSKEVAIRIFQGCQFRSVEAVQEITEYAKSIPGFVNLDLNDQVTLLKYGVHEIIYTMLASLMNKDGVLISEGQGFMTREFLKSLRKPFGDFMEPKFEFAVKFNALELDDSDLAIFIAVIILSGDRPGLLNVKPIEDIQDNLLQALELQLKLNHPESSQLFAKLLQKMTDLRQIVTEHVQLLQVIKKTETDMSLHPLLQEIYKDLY

[4] = molecular target: T3, Retinoic acid receptor RXR-alpha (Homo sapiens) (UniProt P19793); test: Antagonist activity against RXRalpha in TNFalpha-stimulated human PC3 cells assessed as inhibition of AKT phosphorylation at 5 and 10 uM pre-treated for 24 hrs before TNFalpha addition by Western blotting method; type: cell-based; conditions: PC-3
T3 sequence (whole entry): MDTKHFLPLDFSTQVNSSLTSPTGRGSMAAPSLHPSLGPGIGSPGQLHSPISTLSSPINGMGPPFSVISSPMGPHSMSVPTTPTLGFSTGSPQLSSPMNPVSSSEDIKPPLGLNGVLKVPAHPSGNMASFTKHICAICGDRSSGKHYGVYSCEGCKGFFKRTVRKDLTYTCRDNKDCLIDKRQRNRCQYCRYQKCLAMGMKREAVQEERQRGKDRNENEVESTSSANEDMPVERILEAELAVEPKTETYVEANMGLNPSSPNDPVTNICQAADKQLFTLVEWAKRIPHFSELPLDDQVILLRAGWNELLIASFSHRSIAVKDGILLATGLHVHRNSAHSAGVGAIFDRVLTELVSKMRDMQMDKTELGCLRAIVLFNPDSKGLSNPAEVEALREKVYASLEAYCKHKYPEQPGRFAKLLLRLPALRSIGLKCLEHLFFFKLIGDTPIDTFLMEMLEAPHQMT

[5] = tested on: HepG2; test: Induction of apoptosis in human HepG2 cells assessed as PARP cleavage at 5 and 10 uM by immunoblotting method; type: functional, cell-based; how it was run: as §1
[6] = tested on: T4, Retinoic acid receptor RXR-alpha (Homo sapiens), P19793 [A272W]; test: Antagonist activity against RXRalpha A272W/F313A mutant (unknown origin) expressed in human HEK293T cells assessed as inhibition of constitutive receptor transactivation at 1 to 10 uM after 18 hrs by luciferase reporter gene based mammalian one-hybrid assay; conditions: HEK-293T
T4 sequence (whole entry): T3 sequence (whole entry) with A272W

[7] = tested on: MCF7; test: Growth inhibition of tRXRalpha stably expressing human MCF7 cells at 2 to 10 uM after 48 hrs by MTT assay; type: functional, cell-based
[8] = molecular target: T3, Retinoic acid receptor RXR-alpha (Homo sapiens); test: Antagonist activity against RXRalpha delta80 mutant (unknown origin) expressed in human A549 cells assessed as reduction in TNFalpha-induced interaction of Myc-tagged RXRalpha- delta80 with p85alpha by co-immunoprecipitation assay; type: cell-based
How it was run: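 A549 cells were transfected with Myc-RXRα-Δ80 (truncated RXRα mimic) and treated with or without TNFα and/or compound. Anti-Myc immunoprecipitates were immunoblotted for endogenous p85α and Myc-RXRα-Δ80. One of three to five similar experiments shown.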

- inhibition [2]: Active
- inhibition [3]: Active
- inhibition [4]: Active
- inhibition [6]: Dose-dependent effect
- inhibition [8]: Active
Compound: Cc1cc(=O)oc2c(/C=N/NC(=O)CSc3nc4ccccc4s3)c(O)ccc12
- Activity [1]: Active
- Activity [5]: Active
- growth inhibition (GI) [7]: Active
